Activity calls are given as the source filed them. The rule behind the calls is not given here.
Key:
Format in all cases: cell-based
[1] = biological target: T1, Potassium voltage-gated channel subfamily KQT member 5 (Homo sapiens, UniProt Q9NR82); test: Activity at human KCNQ5 expressed in CHOK1 cells assessed as ratio of amplitude of outward current in presence of test compound to amplitude of outward current in absence of test compound at 10 uM at -10 mV by whole cell patch clamp assay
In short: (§1)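 CHO-K1 cells expressing the channel, whole-cell voltage clamp, compound at 10 μM. Read-out is the outward current ratio I/I0 with and without compound, taken at −10 mV. I/I0 > 1 counts as activation and < 1 as inhibition. More than four cells per compound.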

[2] = biological target: T2, Potassium voltage-gated channel subfamily KQT member 4 (Homo sapiens) (UniProt P56696); test: Activity at human KCNQ4 expressed in CHOK1 cells assessed as ratio of amplitude of outward current in presence of test compound to amplitude of outward current in absence of test compound at 10 uM at -10 mV by whole cell patch clamp assay; in short: as §1
T2 sequence (whole entry): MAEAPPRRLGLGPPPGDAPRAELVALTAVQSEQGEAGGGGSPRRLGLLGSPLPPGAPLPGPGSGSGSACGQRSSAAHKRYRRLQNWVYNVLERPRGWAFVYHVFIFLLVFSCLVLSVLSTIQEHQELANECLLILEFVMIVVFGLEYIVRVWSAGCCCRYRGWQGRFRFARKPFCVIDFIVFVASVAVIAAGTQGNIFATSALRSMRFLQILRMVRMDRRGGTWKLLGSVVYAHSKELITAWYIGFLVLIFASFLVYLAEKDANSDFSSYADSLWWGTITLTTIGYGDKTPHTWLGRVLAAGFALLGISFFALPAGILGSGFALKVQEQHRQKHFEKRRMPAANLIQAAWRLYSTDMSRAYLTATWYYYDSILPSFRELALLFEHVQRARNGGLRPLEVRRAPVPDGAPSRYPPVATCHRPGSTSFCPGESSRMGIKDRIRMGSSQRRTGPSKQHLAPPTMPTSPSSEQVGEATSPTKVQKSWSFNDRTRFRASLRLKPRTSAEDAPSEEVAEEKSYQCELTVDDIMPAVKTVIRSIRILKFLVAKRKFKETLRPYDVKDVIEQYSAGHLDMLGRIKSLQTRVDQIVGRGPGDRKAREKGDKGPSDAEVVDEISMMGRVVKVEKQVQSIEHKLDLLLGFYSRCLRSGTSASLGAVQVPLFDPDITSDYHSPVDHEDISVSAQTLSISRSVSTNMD

[3] = biological target: Potassium voltage-gated channel subfamily KQT member 2 (Rattus norvegicus) (UniProt O88943); test: Activity at rat KCNQ2 expressed in CHOK1 cells assessed as ratio of amplitude of outward current in presence of test compound to amplitude of outward current in absence of test compound at 10 uM at -10 mV by whole cell patch clamp assay; in short: as §1
Potassium voltage-gated channel subfamily KQT member 2 (Rattus norvegicus), sequence (O88943 whole entry): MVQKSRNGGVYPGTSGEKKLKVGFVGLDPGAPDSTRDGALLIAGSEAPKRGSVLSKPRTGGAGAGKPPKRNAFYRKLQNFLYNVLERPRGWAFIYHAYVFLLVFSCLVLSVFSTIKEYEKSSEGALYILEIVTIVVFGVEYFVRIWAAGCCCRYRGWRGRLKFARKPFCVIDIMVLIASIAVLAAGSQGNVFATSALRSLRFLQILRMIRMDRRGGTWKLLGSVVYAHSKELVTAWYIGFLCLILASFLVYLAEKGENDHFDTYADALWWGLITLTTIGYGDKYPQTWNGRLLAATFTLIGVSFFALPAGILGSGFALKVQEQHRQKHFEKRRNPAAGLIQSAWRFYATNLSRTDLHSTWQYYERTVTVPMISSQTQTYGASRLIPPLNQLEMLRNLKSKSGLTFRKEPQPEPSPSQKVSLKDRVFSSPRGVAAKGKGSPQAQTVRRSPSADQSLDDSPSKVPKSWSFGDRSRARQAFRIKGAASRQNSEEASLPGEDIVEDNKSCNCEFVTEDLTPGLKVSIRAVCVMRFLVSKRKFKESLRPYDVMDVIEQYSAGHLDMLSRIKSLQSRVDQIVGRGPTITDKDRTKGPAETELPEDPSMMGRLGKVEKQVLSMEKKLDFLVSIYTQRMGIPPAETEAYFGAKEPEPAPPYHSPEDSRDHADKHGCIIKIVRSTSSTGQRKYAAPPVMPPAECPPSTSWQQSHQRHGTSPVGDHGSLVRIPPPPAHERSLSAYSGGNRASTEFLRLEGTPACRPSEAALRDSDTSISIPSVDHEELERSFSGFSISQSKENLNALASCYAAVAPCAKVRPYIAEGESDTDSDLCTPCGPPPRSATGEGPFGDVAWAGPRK

[4] = biological target: T3, Potassium voltage-gated channel subfamily KQT member 4 (Homo sapiens, UniProt P56696); test: Agonist activity at human KCNQ4 expressed in CHOK1 cells by whole cell patch clamp assay
T3 sequence (P56696 whole entry): T2 sequence (whole entry)
In short: (§2)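 Concentration–response by whole-cell voltage clamp in CHO-K1 cells transiently expressing the homomeric channel. EC50 and Hill coefficient come from fitting outward currents recorded across the tested concentrations.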

[5] = biological target: T1, Potassium voltage-gated channel subfamily KQT member 5; test: Agonist activity at human KCNQ5 expressed in CHOK1 cells by whole cell patch clamp assay; in short: as §2
[6] = biological target: T4, Potassium voltage-gated channel subfamily KQT member 2 (Rattus norvegicus, UniProt O88943); test: Agonist activity at rat KCNQ2 expressed in CHOK1 cells by whole cell patch clamp assay; in short: as §2
T4 sequence (O88943 whole entry): as above

[7] = biological target: Potassium voltage-gated channel subfamily KQT member 2 (Rattus norvegicus) (UniProt O88943); test: Effect on voltage-dependent activation of rat KCNQ2 expressed in CHOK1 cells assessed as negative shift in current activation curve at 10 uM by whole cell patch clamp assay
[8] = biological target: T2, Potassium voltage-gated channel subfamily KQT member 4 (Homo sapiens); test: Effect on voltage-dependent activation of human KCNQ4 expressed in CHOK1 cells assessed as negative shift in current activation curve at 10 uM by whole cell patch clamp assay
[9] = biological target: T4, Potassium voltage-gated channel subfamily KQT member 2; test: Activation of rat homomeric KCNQ2 expressed in CHOK1 cells assessed as outward current amplitude up to 30 uM by whole cell patch clamp assay
In short: (§3)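 Homomeric KCNQ2 in CHO-K1 cells, whole-cell voltage clamp, compound applied over 1–30 μM. Change in outward current amplitude was read against the pre-drug current, including at 30 μM.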

[10] = biological target: Potassium voltage-gated channel subfamily KQT member 2 (Rattus norvegicus) (UniProt O88943); test: Channel opening activity at rat KCNQ2 expressed in CHOK1 cells at 10 uM at -60 mV by whole cell patch clamp assay
[11] = biological target: Voltage-gated potassium channel, KQT; KCNQ2(Kv7.2)/KCNQ3(Kv7.3) (Homo sapiens, UniProt O43526+O43525); test: Agonist activity at KCNQ2/KCNQ3 (unknown origin) expressed in CHOK1 cells assessed as increase in amplitude of outward current at 10 uM by whole cell patch clamp assay relative to control
Voltage-gated potassium channel, KQT; KCNQ2(Kv7.2)/KCNQ3(Kv7.3), sequence (O43526 whole entry): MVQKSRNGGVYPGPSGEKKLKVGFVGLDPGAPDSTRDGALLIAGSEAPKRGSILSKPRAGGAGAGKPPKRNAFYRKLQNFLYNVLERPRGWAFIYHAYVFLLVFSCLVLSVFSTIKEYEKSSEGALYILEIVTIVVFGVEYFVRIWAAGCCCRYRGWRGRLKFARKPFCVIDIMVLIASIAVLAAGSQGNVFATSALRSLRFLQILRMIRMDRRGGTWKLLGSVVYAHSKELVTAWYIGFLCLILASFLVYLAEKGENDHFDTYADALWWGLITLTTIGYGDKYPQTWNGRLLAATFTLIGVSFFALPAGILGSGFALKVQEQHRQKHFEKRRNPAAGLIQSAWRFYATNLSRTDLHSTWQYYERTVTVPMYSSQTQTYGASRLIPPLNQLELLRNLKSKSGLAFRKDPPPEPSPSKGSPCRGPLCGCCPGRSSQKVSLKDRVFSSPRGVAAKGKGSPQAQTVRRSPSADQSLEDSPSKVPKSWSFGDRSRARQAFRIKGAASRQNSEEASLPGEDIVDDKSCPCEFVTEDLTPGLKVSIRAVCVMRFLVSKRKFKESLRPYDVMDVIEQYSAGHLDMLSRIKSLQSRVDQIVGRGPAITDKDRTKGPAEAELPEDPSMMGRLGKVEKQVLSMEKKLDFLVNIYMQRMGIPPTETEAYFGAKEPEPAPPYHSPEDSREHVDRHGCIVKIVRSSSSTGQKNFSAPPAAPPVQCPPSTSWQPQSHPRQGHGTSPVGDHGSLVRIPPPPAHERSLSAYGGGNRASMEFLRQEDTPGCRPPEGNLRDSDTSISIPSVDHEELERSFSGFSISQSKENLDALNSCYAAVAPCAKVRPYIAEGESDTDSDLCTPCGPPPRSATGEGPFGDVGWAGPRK
Voltage-gated potassium channel, KQT; KCNQ2(Kv7.2)/KCNQ3(Kv7.3), sequence (O43525 whole entry): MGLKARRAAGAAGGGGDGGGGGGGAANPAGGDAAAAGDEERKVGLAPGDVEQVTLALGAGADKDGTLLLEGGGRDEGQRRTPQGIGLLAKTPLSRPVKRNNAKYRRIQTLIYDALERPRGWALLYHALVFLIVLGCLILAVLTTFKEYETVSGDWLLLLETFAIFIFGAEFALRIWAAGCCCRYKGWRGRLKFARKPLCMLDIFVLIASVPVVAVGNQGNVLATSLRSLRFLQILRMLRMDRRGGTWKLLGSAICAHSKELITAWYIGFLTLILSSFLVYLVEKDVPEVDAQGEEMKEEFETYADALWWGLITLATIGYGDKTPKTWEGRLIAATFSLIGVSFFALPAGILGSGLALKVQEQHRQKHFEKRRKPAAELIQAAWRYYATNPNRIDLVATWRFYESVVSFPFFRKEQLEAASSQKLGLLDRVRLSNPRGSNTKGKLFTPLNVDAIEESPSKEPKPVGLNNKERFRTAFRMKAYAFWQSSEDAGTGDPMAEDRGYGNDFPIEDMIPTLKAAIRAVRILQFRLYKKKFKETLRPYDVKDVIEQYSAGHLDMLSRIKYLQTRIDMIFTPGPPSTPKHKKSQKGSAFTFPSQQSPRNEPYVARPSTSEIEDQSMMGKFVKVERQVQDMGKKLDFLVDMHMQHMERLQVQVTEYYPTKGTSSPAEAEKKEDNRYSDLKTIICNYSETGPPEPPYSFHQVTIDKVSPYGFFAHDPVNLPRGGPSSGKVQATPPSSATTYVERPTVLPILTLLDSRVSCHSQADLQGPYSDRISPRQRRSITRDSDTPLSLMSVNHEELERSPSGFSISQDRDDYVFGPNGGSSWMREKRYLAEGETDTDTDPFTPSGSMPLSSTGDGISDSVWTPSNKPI
In short: (§4)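 Individual KCNQ subtypes and KCNQ2/3 heteromers transfected into CHO cells, whole-cell recording before and after 10 μM compound. Cells held at −80 mV, stepped from −90 to +60 mV in 10 mV increments for 1500 ms, then to −120 mV for 500 ms. Currents compared at −10 and +60 mV.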

[12] = biological target: Potassium voltage-gated channel subfamily KQT member 2 (Rattus norvegicus) (UniProt O88943); test: Inhibition of rat homomeric KCNQ2 expressed in CHOK1 cells assessed as effect on outward current amplitude at 30 uM by whole cell patch clamp assay; in short: as §3
[13] = biological target: T2, Potassium voltage-gated channel subfamily KQT member 4 (Homo sapiens); test: Channel opening activity at human KCNQ4 expressed in CHOK1 cells at 10 uM at -60 mV by whole cell patch clamp assay
[14] = biological target: T5, Potassium voltage-gated channel subfamily KQT member 3 (Rattus norvegicus, UniProt O88944); test: Agonist activity at rat KCNQ3 expressed in CHOK1 cells assessed as increase in amplitude of outward current at 10 uM by whole cell patch clamp assay relative to control; in short: as §4
T5 sequence (O88944 whole entry): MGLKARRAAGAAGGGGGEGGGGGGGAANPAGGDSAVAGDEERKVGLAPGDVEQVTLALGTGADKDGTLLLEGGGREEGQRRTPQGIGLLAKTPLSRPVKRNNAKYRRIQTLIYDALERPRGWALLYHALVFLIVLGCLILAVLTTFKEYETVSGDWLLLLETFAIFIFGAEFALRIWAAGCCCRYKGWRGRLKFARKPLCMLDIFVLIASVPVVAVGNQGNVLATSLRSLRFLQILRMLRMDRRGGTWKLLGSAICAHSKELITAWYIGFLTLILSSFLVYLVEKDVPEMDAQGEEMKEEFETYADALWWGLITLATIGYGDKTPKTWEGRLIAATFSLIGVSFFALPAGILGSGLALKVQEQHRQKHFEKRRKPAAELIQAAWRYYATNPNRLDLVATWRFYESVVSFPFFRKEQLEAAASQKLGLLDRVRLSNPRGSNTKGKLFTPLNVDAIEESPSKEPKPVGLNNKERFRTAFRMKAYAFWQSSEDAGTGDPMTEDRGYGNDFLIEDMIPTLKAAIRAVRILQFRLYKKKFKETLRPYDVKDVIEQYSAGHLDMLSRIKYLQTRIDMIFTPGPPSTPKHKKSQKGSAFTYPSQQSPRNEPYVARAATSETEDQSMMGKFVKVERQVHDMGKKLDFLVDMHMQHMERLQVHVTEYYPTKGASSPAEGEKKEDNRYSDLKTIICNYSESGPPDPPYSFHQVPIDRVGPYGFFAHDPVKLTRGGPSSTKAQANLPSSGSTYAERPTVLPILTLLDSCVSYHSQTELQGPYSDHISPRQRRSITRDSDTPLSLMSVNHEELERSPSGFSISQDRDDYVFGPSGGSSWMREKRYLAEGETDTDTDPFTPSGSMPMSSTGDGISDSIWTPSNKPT

[15] = biological target: Potassium voltage-gated channel subfamily KQT member 2 (Rattus norvegicus) (UniProt O88943); test: Inhibition of rat KCNQ2 expressed in CHOK1 cells at 10 uM at -10 mV by whole cell patch clamp assay relative to control; in short: as §1

T1 sequence (Q9NR82 whole entry): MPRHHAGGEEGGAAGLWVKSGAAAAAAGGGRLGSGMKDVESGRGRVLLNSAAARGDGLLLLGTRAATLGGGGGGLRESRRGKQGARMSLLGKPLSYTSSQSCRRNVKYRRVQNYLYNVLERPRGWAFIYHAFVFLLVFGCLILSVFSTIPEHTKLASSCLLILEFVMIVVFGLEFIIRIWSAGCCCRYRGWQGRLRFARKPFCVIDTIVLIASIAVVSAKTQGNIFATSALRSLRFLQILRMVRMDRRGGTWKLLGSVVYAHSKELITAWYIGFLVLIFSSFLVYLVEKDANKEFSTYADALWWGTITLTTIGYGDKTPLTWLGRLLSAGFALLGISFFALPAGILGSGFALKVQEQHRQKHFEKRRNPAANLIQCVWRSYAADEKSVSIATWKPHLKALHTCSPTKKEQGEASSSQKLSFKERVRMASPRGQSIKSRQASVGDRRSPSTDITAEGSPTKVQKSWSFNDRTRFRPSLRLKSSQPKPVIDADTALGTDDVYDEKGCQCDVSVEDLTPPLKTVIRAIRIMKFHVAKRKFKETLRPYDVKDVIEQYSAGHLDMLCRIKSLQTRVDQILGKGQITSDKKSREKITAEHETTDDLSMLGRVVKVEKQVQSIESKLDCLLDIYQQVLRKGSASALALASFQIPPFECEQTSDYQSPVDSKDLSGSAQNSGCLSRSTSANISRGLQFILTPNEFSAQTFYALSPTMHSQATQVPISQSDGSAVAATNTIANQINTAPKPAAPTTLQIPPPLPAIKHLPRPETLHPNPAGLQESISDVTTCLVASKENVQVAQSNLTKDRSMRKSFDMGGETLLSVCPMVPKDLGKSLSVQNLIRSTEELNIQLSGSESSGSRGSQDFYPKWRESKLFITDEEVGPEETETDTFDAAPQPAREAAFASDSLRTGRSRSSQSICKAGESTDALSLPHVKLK

Row | SMILES | Ratio [1] | Ratio [2] | Ratio [3] | further results
1 | C#CCN(Cc1ccc(F)cc1)c1ccc(NC(=O)OCCCC)c(NC(=O)OCCCC)c1 | 4.13 | 2.75 | 0.77 | 
2 | C#CCN(Cc1ccc(F)cc1)c1ccc(NC(=O)OC(C)(C)C)c(NC(=O)OC(C)(C)C)c1 | 5.32 | 3.05 | 1 | EC50 [4]: 2.03 µM; EC50 [5]: 2.43 µM; EC50 [6]: > 30 µM
3 | C#CCN(Cc1ccc(F)cc1)c1ccc(NC(=O)OC(C)C)c(NC(=O)OC(C)C)c1 | 3.11 | 1.33 | 0.35 | 
4 | C#CCN(Cc1ccc(F)cc1)c1ccc(NC(=O)OCC=C)c(NC(=O)OCC=C)c1 | 5.26 | 2.21 | 0.67 | 
5 | CCOC(=O)Nc1ccc(N(CC#Cc2ccccc2)Cc2ccc(F)cc2)cc1NC(=O)OCC | 1.13 | 1.54 | 1.26 | 
6 | C#CCN(Cc1ccc(F)cc1)c1ccc(NC(=O)OCC(C)C)c(NC(=O)OCC(C)C)c1 | 1.73 | 1.52 | 0.83 | 
7 | C/C=C(\C)CN(Cc1ccc(F)cc1)c1ccc(NC(=O)OCC)c(NC(=O)OCC)c1 | 1.28 | 2.36 | 0.85 | 
8 | C#CCN(Cc1ccc(F)cc1)c1ccc(NC(=O)OCc2ccccc2)c(NC(=O)OCc2ccccc2)c1 | 3.57 | 3.02 | 1.25 | 
9 | CCOC(=O)Nc1ccc(N(CC=C(C)C)Cc2ccc(F)cc2)cc1NC(=O)OCC | 1.37 | 3.63 | 0.66 | 
10 | C#CCN(Cc1ccc(F)cc1)c1ccc(NC(=O)OCC)c(NC(=O)OC(C)C)c1 | 5.71 | 5.01 | 0.94 | 
11 | C#CCN(Cc1ccc(F)cc1)c1ccc(NC(=O)OCC)c(NC(=O)OCCCC)c1 | 3.62 | 4.16 | 1.06 | 
12 | C#CCN(Cc1ccc(F)cc1)c1ccc(NC(=O)OC2CCC2)c(NC(=O)OC2CCC2)c1 | 1.33 | 1.21 | 0.26 | 
13 | C#CCN(Cc1ccc(F)cc1)c1ccc(NC(=O)OCC)c(NC(=O)OC(C)(C)C)c1 | 4.58 | 6.37 | 1.16 | Activity [7]: inactive; Activity [8]: inactive; Activity [9]: Not Active; Activity [10]: inactive; fold change (FC) [11]: 1.5; EC50 [4]: 0.78 µM; EC50 [5]: 1.68 µM; inhibition [12]: Active; Activity [13]: inactive; EC50 [6]: > 30 µM; fold change (FC) [14]: 1.5
14 | C#CCN(Cc1ccc(F)cc1)c1ccc(NC(=O)OC2CC2)c(NC(=O)OC2CC2)c1 | 2.55 | 1.51 | 0.64 | 
15 | C#CCN(Cc1ccc(F)cc1)c1ccc(NC(=O)OCC)c(NC(=O)OCc2ccccc2)c1 | 2.57 | 1.27 | 0.97 | 
16 | C#CCN(Cc1ccc(F)cc1)c1ccc(NC(=O)Oc2ccccc2)c(NC(=O)Oc2ccccc2)c1 | 1.16 | 1.22 | 0.91 | 
17 | C/C=C/CN(Cc1ccc(F)cc1)c1ccc(NC(=O)OCC)c(NC(=O)OCC)c1 | 1.36 | 1.85 | 0.87 | 
18 | C#CCN(Cc1ccc(F)cc1)c1ccc(NC(=O)OCC)c(NC(=O)OCC=C)c1 | 4.67 | 3.68 | 0.96 | 
19 | C#CCN(Cc1ccc(F)cc1)c1ccc(NC(=O)OC)c(NC(=O)OC)c1 | 2.89 | 4.77 | 1.37 | 
20 | C#CCN(Cc1ccc(F)cc1)c1ccc(NC(=O)OC(C)(C)C)c(NC(=O)OCC)c1 | 4.59 | 7.71 | 1.07 | EC50 [4]: 1.42 µM; EC50 [5]: 1.37 µM; EC50 [6]: > 30 µM
21 | CCOC(=O)Nc1ccc(N(CC2=CCCCC2)Cc2ccc(F)cc2)cc1NC(=O)OCC | 1.05 | 1.49 | 1.19 | 
22 | CCOC(=O)Nc1ccc(NCc2ccc(F)cc2)cc1N [EZOGABINE] |  |  | 1.6 | Activity [7]: 20 to 30 mV; Activity [8]: 20 to 30 mV; EC50 [4]: 5.9 µM; EC50 [5]: 3.45 µM; EC50 [6]: 2.17 µM
23 | C#CCN(Cc1ccc(F)cc1)c1ccc(NC(=O)OCC)c(NC(=O)OCCC)c1 | 5.81 | 3.95 | 1.07 | 
24 | C#CCN(Cc1ccc(F)cc1)c1ccc(NC(=O)OC2CCCC2)c(NC(=O)OC2CCCC2)c1 | 1.25 | 0.88 | 0.21 | 
25 | C#CCN(Cc1ccc(F)cc1)c1ccc(NC(=O)OCC)c(NC(=O)OCC(C)C)c1 | 4.84 | 5.19 | 1.04 | 
26 | C#CCN(Cc1ccc(F)cc1)c1ccc(NC(=O)OCCC)c(NC(=O)OCCC)c1 | 2.75 | 2.58 | 0.78 | 
27 | C=CCN(Cc1ccc(F)cc1)c1ccc(NC(=O)OCC)c(NC(=O)OCC)c1 | 1.49 |  | 0.3 | inhibition [15]: 70%
28 | C#CCN(Cc1ccc(F)cc1)c1ccc(NC(=O)OCC)c(NC(=O)OC)c1 | 3.34 | 2.56 | 0.61 | 
